Active and inactive are the calls of the source. The rule behind the calls is not given here.
Experiments:
HCT-116 [1] = assay: Cytotoxicity against human HCT116 cells by WST-1 assay relative to aphidicolin; format: functional, cell-based
HCT-116 [2] = assay: Cytotoxicity against human HCT116 cells by WST-1 assay relative to etoposide; format: functional, cell-based
HCT-116 [3] = assay: Cytotoxicity against human HCT116 cells by WST-1 assay relative to camptothecin; format: functional, cell-based
[4] = Inhibition of human DNA polymerase delta using poly(dA)/oligo(dT)18 (A/T = 2/1) and dTTP as the DNA template-primer and nucleotide substrate after 60 mins
Method in brief: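 Compound in DMSO, sonicated 30 s. Premixed 0 °C, 10 min with enzyme (0.05 units) in 50 mM Tris-HCl pH 7.5, 1 mM DTT, 50% glycerol, 0.1 mM EDTA, then added to standard reaction mixture. Template-primers: poly(dA)/oligo(dT)18 (2/1) for pols, oligo(dT)18 for TdT, poly(rA)/oligo(dT)18 for HIV-1 RT, with [3H]dTTP. 60 min at 37 °C (Taq 74 °C). Activity relative to no-inhibitor control; mean ± SE of three experiments.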

CCCCCCCC/C=C\CCCCCCCC(=O)Oc1cccc2c1C(=O)C=CC2=O
Activity (HCT-116 [1]): Active
Activity (HCT-116 [2]): Active
Activity (HCT-116 [3]): Active
IC50 [4]: 740 nM

Reference: ChEMBL document CHEMBL1914406, “Inhibitory effect of novel 5-O-acyl juglones on mammalian DNA polymerase activity, cancer cell growth and inflammatory response” (Bioorg Med Chem, 2011)
